Experimental data taken from ChEMBL document CHEMBL1828535, “Synthesis and in vitro activity of novel N-3 acylated TSAO-T compounds against HIV-1 and HCV” (Eur J Med Chem, 2011).
pEC50: −log10 of the molar value. Active and inactive are the calls of the source. The calls are words filed in the database; no cut-off is given here.

How the values were obtained:
[1] = tested on: Human immunodeficiency virus 1; test: Antiviral activity against HIV1 harboring reverse transcriptase E138K mutant infected in human CEM cells assessed as inhibition of virus-induced cytopathicity after 4 days; type: functional, organism-based; settings: CCRF-CEM
Summary of the method: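 CEM cells at 4 x 10⁶ cells/mL infected with HIV-1/E138K (RT mutant strain selected under TSAO-m³T) at about 100 CCID₅₀ per mL of cell suspension. Syncytia formation scored microscopically after 4 days. EC₅₀ taken as the concentration inhibiting virus-induced cytopathicity by 50%.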

[2] = tested on: Human immunodeficiency virus 1; test: Antiviral activity against HIV1 3B infected in human CEM cells assessed as inhibition of virus-induced cytopathicity after 4 days; type: functional, organism-based; settings: Human immunodeficiency virus 1, 3B, CCRF-CEM, 96 h
Summary of the method: (§1)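 CEM cells at 4 x 10⁶/mL infected with HIV-1 IIIB or HIV-2 ROD at ~100 CCID₅₀ per mL of cell suspension; compound present; syncytia formation scored microscopically after 4 days; EC₅₀ = concentration inhibiting virus-induced cytopathicity by 50%.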

[3] = Chemical stability of the compound in phosphate buffered saline assessed as compound degradation after 72 hrs; type: physicochemical; settings: buffer
Summary of the method: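 Compound held in PBS at 37 °C for 72 h; degradation judged by comparing LCMS spectra before and after incubation.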

Hepatitis C virus = test: Antiviral activity against HCV2a JFH1 infected in human Huh7 cells assessed as inhibition of viral replication after 72 hrs by luciferase reporter gene assay; type: functional, organism-based, Hepacivirus hominis; settings: JFH-1, Huh-7, 72 h
[4] = Cytotoxicity against human HuH7 cells after 72 hrs; type: cell-based, Huh-7
[5] = tested on: Human immunodeficiency virus 2; test: Antiviral activity against HIV2 ROD infected in human CEM cells assessed as inhibition of virus-induced cytopathicity after 4 days; type: functional, organism-based; settings: Human immunodeficiency virus 2, ISOLATE ROD, CCRF-CEM, 96 h; summary of the method: as §1
[6] = Cytotoxicity against human CEM cells after 4 days; type: cell-based; settings: CEM (CCRF-CEM) cells
Summary of the method: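 CC₅₀ taken as concentration inhibiting CEM cell proliferation by 50%.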

Row | SMILES | inhibition [1] | pEC50 [2] | Stability [3] | pEC50 (Hepatitis C virus) | CC50 at 72 h [4] | pEC50 [5] | CC50 at 96 h [6]
1 | Cc1cn([C@@H]2O[C@H](CO[Si](C)(C)C(C)(C)C)[C@@]3(OS(=O)(=O)C=C3N)[C@H]2O[Si](C)(C)C(C)(C)C)c(=O)n(C(=O)CCCC(=O)NCc2ccccc2)c1=O | inactive | 7.28 | Stable | 5.12 | > 100 µM | ≤ 5.40 | 8.8 µM
2 | Cc1cn([C@@H]2O[C@H](CO[Si](C)(C)C(C)(C)C)[C@@]3(OS(=O)(=O)C=C3N)[C@H]2O[Si](C)(C)C(C)(C)C)c(=O)n(C(=O)c2ccccc2)c1=O | inactive | 7.31 | Stable | 5.01 | > 100 µM | ≤ 5.40 | 54 µM
3 | C[C@@]1(O)[C@H](O)[C@@H](CO)O[C@H]1n1ccc(N)nc1=O | inactive |  |  | 5.62 | > 33 µM |  | 
4 | Cc1cn([C@@H]2O[C@H](CO[Si](C)(C)C(C)(C)C)[C@@]3(OS(=O)(=O)C=C3N)[C@H]2O[Si](C)(C)C(C)(C)C)c(=O)[nH]c1=O | inactive |  |  | 4.85 | > 100 µM | < 4.70 | 12 µM
5 | COC(=O)n1c(=O)c(C)cn([C@@H]2O[C@H](CO[Si](C)(C)C(C)(C)C)[C@@]3(OS(=O)(=O)C=C3N)[C@H]2O[Si](C)(C)C(C)(C)C)c1=O | inactive | 7.15 | Stable | < 4.00 | > 100 µM | ≤ 4.00 | > 100 µM
6 | Cc1cn([C@@H]2O[C@H](CO[Si](C)(C)C(C)(C)C)[C@@]3(OS(=O)(=O)C=C3N)[C@H]2O[Si](C)(C)C(C)(C)C)c(=O)n(C(=O)CCCC(=O)OC(C)(C)C)c1=O | inactive | 7.48 | Stable | 4.96 | > 100 µM | ≤ 5.40 | 11 µM
7 | COC(=O)CCCC(=O)n1c(=O)c(C)cn([C@@H]2O[C@H](CO[Si](C)(C)C(C)(C)C)[C@@]3(OS(=O)(=O)C=C3N)[C@H]2O[Si](C)(C)C(C)(C)C)c1=O | inactive | 7.27 | Stable | 4.96 | > 100 µM | ≤ 5.40 | 9.9 µM
8 | COC(=O)c1cccc(C(=O)n2c(=O)c(C)cn([C@@H]3O[C@H](CO[Si](C)(C)C(C)(C)C)[C@@]4(OS(=O)(=O)C=C4N)[C@H]3O[Si](C)(C)C(C)(C)C)c2=O)c1 | inactive | 7.39 | Stable | 5.09 | > 100 µM | ≤ 5.40 | 14 µM
9 | CNC(=O)CCCCn1c(=O)c(C)cn([C@@H]2O[C@H](CO[Si](C)(C)C(C)(C)C)[C@@]3(OS(=O)(=O)C=C3N)[C@H]2O[Si](C)(C)C(C)(C)C)c1=O | inactive |  |  |  |  | < 5.00 | 10 µM
10 | CSC(=O)CCCC(=O)n1c(=O)c(C)cn([C@@H]2O[C@H](CO[Si](C)(C)C(C)(C)C)[C@@]3(OS(=O)(=O)C=C3N)[C@H]2O[Si](C)(C)C(C)(C)C)c1=O | inactive | 7.43 | Stable | 5.15 | > 100 µM | ≤ 5.40 | 9.9 µM
11 | Cc1cn([C@@H]2O[C@H](CO[Si](C)(C)C(C)(C)C)[C@@]3(OS(=O)(=O)C=C3N)[C@H]2O[Si](C)(C)C(C)(C)C)c(=O)n(C(=O)CCCC(=O)OCc2ccccc2)c1=O | inactive | 7.40 | Stable | 5.00 | > 100 µM | ≤ 5.40 | 9.2 µM
12 | Cc1cn([C@@H]2O[C@H](CO[Si](C)(C)C(C)(C)C)[C@@]3(OS(=O)(=O)C=C3N)[C@H]2O[Si](C)(C)C(C)(C)C)c(=O)n(C(=O)CCCBr)c1=O | inactive | 7.28 | Stable | 4.37 | > 100 µM | ≤ 5.40 | 11 µM
13 | Cc1cn([C@@H]2O[C@H](CO[Si](C)(C)C(C)(C)C)[C@@]3(OS(=O)(=O)C=C3N)[C@H]2O[Si](C)(C)C(C)(C)C)c(=O)n(C(=O)CCCC(N)=O)c1=O | inactive | 7.42 | Stable | 5.05 | > 100 µM | ≤ 5.40 | 8.7 µM
14 | CNC(=O)CCCC(=O)n1c(=O)c(C)cn([C@@H]2O[C@H](CO[Si](C)(C)C(C)(C)C)[C@@]3(OS(=O)(=O)C=C3N)[C@H]2O[Si](C)(C)C(C)(C)C)c1=O | inactive | 7.23 | Stable | 4.92 | > 100 µM | ≤ 5.40 | 9.1 µM
15 | Cc1cn([C@@H]2O[C@H](CO[Si](C)(C)C(C)(C)C)[C@@]3(OS(=O)(=O)C=C3N)[C@H]2O[Si](C)(C)C(C)(C)C)c(=O)n(C(=O)OC(C)(C)C)c1=O | inactive |  |  |  |  |  | 26 µM
16 | Cc1cn([C@@H]2O[C@H](CO[Si](C)(C)C(C)(C)C)[C@@]3(OS(=O)(=O)C=C3N)[C@H]2O[Si](C)(C)C(C)(C)C)c(=O)n(C(=O)CCCC(=O)N(C)C)c1=O | inactive | 7.49 | Stable | 5.36 | > 100 µM | ≤ 5.40 | 9.5 µM
17 | Cc1cn([C@@H]2O[C@H](CO[Si](C)(C)C(C)(C)C)[C@@]3(OS(=O)(=O)C=C3N)[C@H]2O[Si](C)(C)C(C)(C)C)c(=O)n(C(=O)C2CC2)c1=O | inactive | 7.38 | Stable | 5.07 | > 100 µM | ≤ 5.40 | 11 µM
18 | Cc1cn([C@@H]2O[C@H](CO[Si](C)(C)C(C)(C)C)[C@@]3(OS(=O)(=O)C=C3N)[C@H]2O[Si](C)(C)C(C)(C)C)c(=O)n(C)c1=O | inactive | 7.43 |  | < 4.00 | > 100 µM | < 3.60 | 115 µM
